Results published in ChEMBL document CHEMBL1128261, “Synthesis and biological activity of thiazolylindolequinones, analogues of the natural product BE 10988” (J Med Chem, 1995).

Columns and labels:
[1] = tested on: SK-BR-3; assay: The IC50 value was measured on human breast cancer cell line SK-BR-3.; assay type: functional, cell-based
Method in brief: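 SKBr3 breast cancer cells were seeded at 10^4 cells/well for exponential growth over 4 days. Graded compound concentrations were added 2 h after plating (4 wells per concentration), with continuous exposure for 4 days and MTT growth readout. Each experiment was done at least twice, and IC50 was derived from the cumulative data.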

[2] = tested on: V79; assay: The IC50 value was measured on V79 cells in the presence of air using MTT assay.; assay type: functional, cell-based; conditions: Cricetulus griseus
Method in brief: (§1)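 V79 Chinese hamster cells were exposed to drug under aerobic (air) or hypoxic (N2) conditions. After the drug was removed, cells proliferated for 3 days before MTT assay. IC50 is the concentration killing 50% of cells under the initial treatment condition.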

[3] = tested on: V79; assay: The IC50 value was measured on V79 cells in the presence of nitrogen using MTT assay.; assay type: functional, cell-based; conditions: Cricetulus griseus; method in brief: as §1
[4] = Ratio of IC50 against V79 cells in the presence of air to that of nitrogen.; assay type: functional

Structure (SMILES) | IC50 [1] [µM] | IC50 [2] [µM] | IC50 [3] [µM] | Ratio [4]
Cc1csc(-c2cn(C)c3c2C(=O)C(=N)C=C3O)n1 | 0.73 | 10.3 | 6 | 1.7
Cn1cc(-c2nc(C(N)=O)cs2)c2c1C(=O)C=C(N)C2=O | 8.7 | 6.2 | 5.1 | 1.2
COC1=CC(=O)c2c(c(-c3nc(C)cs3)cn2C)C1=O | 1.4 | 72.9 | 47.7 | 1.5
Cn1cc(-c2csc(C(N)=O)n2)c2c1C(=O)C=C(N)C2=O | 4.1 | 5.5 | 4.1 | 1.3
O=C1c2c(O)ccc(O)c2C(=O)c2c(NCCNCCO)ccc(NCCNCCO)c21 [MITOXANTRONE] | 0.016 | – | – | –

Continued, in another order:

IC50 [1] [µM] | Structure (SMILES) | IC50 [2] [µM] | IC50 [3] [µM] | Ratio [4]
16.9 | CCOC(=O)c1nc(-c2cn(C)c3c2C(=O)C(OC)=CC3=O)cs1 | 38.7 | 60.9 | 0.64
4.8 | CCOC(=O)c1coc(-c2cn(C)c3c2C(=O)C(OC)=CC3=O)n1 | 51.7 | 46 | 1.1
27.8 | CCOC(=O)c1csc(-c2cn(C)c3c2C(=O)C(OC)=CC3=O)n1 | 423 | 345 | 1.2
